Data on 7 molecules can be found in ChEMBL document CHEMBL1150387, “Development and experimental validation of a docking strategy for the generation of kinase-targeted libraries” (J Med Chem, 2008).

Test [1] has as its target Protein-tyrosine kinase 6 (Homo sapiens) (UniProt Q13882). Put plainly: Inhibition of Brk at 10 uM by HTRF assay relative to control. The procedure, abridged: (§1)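 HTRF kinase assay, one panel of kinases. Inhibitor stock 50 µM in 100% DMSO; tested at 10 µM. ATP and substrate at final levels near Km. Final buffer: 50 mM Hepes/NaOH pH 7.4, 40 µM Na3VO4, 0.005% Tween-20, 1 mM DTT, MnCl2 or MgCl2 at kinase-dependent levels. Started by adding ATP/substrate. Reaction run at room temperature, time varied by kinase. Detection mix in 50 mM Hepes pH 7.4, 0.1% BSA, 150 mM KF, incubated ≥1 h at room temperature. Activity expressed as % of uninhibited control; n=2.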
Background: TR-FRET usually uses a lanthanide donor and a delayed reading to cut background.

Test [2] in a line: Inhibition of IRK at 10 uM by HTRF assay relative to control. The procedure, abridged: as §1
Test [3] addresses Ribosomal protein S6 kinase alpha-3 (Homo sapiens) (UniProt P51812). In words: Inhibition of RSK2 at 10 uM by HTRF assay relative to control. The gist of the method: as §1
Test [4] concerns the target RAC-alpha serine/threonine-protein kinase (Homo sapiens) (UniProt P31749). In words: Inhibition of AKT1/PKBalpha at 10 uM by HTRF assay relative to control. The gist of the method:
as §1

Test [5] deals with MAP kinase-activated protein kinase 2 (Homo sapiens) (UniProt P49137). Put plainly: Inhibition of MAPKAPK2 at 10 uM by HTRF assay relative to control. The procedure, abridged:
as §1

In test [6] the target is Platelet-derived growth factor receptor beta (Homo sapiens) (UniProt P09619). Put plainly: Inhibition of PDGFRbeta at 10 uM by HTRF assay relative to control. The procedure, abridged: as §1
Chain of Platelet-derived growth factor receptor beta (Homo sapiens) (P09619 whole entry): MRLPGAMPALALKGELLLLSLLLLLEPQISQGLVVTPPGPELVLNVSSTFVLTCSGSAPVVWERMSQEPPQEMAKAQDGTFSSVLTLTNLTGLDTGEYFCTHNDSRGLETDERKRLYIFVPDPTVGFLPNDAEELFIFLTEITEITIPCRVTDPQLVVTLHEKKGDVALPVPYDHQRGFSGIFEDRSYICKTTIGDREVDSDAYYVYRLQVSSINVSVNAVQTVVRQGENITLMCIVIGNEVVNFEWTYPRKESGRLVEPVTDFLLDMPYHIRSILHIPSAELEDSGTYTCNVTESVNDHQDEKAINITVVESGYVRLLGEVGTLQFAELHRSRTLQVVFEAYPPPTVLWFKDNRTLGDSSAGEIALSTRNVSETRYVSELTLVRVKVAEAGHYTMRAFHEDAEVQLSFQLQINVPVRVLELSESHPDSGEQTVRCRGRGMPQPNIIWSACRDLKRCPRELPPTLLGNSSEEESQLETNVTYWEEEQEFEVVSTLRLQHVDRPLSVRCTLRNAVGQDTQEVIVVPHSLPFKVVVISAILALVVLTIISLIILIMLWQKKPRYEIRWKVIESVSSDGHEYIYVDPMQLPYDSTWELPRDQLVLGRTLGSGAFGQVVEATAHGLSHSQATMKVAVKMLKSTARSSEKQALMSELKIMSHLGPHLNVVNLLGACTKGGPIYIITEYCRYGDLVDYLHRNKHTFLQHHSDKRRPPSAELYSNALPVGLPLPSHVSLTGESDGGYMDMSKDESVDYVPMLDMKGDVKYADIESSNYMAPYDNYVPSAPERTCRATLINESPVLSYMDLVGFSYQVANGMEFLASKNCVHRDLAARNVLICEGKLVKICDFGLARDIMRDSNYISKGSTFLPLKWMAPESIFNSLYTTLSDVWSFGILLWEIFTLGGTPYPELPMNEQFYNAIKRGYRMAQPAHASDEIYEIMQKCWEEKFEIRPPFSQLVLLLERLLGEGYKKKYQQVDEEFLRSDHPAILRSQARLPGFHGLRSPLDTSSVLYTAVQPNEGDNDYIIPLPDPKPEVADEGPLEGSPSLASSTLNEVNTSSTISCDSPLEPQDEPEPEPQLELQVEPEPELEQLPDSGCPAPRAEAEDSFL
For test [7], the target named is Mitogen-activated protein kinase 9 (Homo sapiens) (UniProt P45984). In words: Inhibition of JNK2 at 10 uM by HTRF assay relative to control. The gist of the method: as §1
Test [8] concerns the target Calcium/calmodulin-dependent protein kinase type II subunit alpha (Homo sapiens) (UniProt Q9UQM7). In words: Inhibition of CaMK2alpha at 10 uM by HTRF assay relative to control. The procedure, abridged: as §1
Test [9] deals with T1, Tyrosine-protein kinase ZAP-70 (Homo sapiens) (UniProt P43403).
T1 sequence (whole entry): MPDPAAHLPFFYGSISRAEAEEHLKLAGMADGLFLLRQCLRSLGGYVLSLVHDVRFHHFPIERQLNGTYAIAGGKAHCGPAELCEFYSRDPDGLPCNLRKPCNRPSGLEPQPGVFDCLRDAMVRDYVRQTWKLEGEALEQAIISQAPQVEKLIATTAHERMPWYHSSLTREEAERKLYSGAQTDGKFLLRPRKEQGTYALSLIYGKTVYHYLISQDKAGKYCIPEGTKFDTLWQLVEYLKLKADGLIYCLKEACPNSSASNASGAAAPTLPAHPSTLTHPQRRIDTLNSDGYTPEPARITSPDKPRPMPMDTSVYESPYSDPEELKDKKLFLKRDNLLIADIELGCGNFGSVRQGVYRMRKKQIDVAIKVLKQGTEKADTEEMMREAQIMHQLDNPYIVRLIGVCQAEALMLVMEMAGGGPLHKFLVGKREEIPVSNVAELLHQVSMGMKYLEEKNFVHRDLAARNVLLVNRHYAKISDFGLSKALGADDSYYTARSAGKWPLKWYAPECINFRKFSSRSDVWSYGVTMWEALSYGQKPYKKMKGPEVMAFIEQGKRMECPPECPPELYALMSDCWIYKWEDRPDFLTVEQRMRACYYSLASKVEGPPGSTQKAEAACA
In words: Inhibition of ZAP70 at 10 uM by HTRF assay relative to control. The procedure, abridged: as §1

Test [10] has as its target Fibroblast growth factor receptor 1 (Homo sapiens) (UniProt P11362). Put plainly: Inhibition of FGFR1 at 10 uM by HTRF assay relative to control. The gist of the method:
as §1

The target of test [11] is Insulin-like growth factor 1 receptor (Homo sapiens) (UniProt P08069). Put plainly: Inhibition of IGF1R at 10 uM by HTRF assay relative to control. The gist of the method:
as §1

Test [12] is described as follows: Inhibition of PKA at 10 uM by HTRF assay relative to control. The procedure, abridged:
as §1

Test [13] has as its target Mitogen-activated protein kinase 1 (Homo sapiens) (UniProt P28482). In words: Inhibition of ERK2 at 10 uM by HTRF assay relative to control. The procedure, abridged:
as §1

Test [14] deals with Tyrosine-protein kinase ABL1 (Homo sapiens) (UniProt P00519). Put plainly: Inhibition of Abl at 10 uM by HTRF assay relative to control. The gist of the method:
as §1

Test [15] deals with Focal adhesion kinase 1 (Homo sapiens) (UniProt Q05397). Put plainly: Inhibition of FAK at 10 uM by HTRF assay relative to control. The gist of the method: as §1
Chain of Focal adhesion kinase 1 (Homo sapiens) (Q05397 2-1052 limits assumed): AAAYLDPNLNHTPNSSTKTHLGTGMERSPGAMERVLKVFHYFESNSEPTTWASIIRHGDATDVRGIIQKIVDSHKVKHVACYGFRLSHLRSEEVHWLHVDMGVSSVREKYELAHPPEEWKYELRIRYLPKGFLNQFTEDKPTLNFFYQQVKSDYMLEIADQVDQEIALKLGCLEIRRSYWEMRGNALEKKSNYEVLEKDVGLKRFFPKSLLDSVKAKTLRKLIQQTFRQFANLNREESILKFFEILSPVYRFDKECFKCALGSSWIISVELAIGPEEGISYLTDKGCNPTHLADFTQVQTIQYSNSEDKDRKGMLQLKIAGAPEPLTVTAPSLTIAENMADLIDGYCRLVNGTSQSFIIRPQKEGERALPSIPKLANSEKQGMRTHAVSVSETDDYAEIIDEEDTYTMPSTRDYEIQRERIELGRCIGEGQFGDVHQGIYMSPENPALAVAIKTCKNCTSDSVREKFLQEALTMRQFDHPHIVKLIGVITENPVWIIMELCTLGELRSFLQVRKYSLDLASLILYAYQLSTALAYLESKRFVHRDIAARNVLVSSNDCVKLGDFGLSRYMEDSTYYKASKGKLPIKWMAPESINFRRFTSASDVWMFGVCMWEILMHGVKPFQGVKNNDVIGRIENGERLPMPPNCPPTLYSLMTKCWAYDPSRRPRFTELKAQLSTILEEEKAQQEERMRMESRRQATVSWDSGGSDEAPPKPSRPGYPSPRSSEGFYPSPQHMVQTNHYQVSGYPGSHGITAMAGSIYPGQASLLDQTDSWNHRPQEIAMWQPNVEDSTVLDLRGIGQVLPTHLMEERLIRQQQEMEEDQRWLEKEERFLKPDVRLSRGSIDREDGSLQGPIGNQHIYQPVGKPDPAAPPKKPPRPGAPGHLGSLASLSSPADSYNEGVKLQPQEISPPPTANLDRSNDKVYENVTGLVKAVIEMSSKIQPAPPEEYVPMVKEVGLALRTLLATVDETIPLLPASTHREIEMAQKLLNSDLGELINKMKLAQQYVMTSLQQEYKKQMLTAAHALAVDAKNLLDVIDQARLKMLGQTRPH
Test [16] has as its target 3-phosphoinositide-dependent protein kinase 1 (Homo sapiens) (UniProt O15530). In words: Inhibition of PDK1 at 10 uM by HTRF assay relative to control.
In test [17] the target is T2, Mitogen-activated protein kinase 12 (Homo sapiens) (UniProt P53778).
T2 sequence (whole entry): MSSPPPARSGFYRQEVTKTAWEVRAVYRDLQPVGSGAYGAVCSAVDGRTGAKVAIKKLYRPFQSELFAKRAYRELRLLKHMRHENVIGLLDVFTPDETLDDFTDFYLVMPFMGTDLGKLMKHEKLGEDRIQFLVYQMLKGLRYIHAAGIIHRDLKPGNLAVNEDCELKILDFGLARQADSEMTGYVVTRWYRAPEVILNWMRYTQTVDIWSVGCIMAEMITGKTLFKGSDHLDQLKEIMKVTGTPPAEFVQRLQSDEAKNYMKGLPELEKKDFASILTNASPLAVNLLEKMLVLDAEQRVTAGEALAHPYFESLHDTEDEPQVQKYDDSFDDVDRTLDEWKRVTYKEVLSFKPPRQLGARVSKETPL
In words: Inhibition of p38-gamma at 10 uM by HTRF assay relative to control. The procedure, abridged:
as §1

Test [18] in a line: Inhibition of AMPKalpha at 10 uM by HTRF assay relative to control. The procedure, abridged: as §1

Molecules are shown by their SMILES.

Chain of Fibroblast growth factor receptor 1 (Homo sapiens) (P11362 22-822 limits assumed): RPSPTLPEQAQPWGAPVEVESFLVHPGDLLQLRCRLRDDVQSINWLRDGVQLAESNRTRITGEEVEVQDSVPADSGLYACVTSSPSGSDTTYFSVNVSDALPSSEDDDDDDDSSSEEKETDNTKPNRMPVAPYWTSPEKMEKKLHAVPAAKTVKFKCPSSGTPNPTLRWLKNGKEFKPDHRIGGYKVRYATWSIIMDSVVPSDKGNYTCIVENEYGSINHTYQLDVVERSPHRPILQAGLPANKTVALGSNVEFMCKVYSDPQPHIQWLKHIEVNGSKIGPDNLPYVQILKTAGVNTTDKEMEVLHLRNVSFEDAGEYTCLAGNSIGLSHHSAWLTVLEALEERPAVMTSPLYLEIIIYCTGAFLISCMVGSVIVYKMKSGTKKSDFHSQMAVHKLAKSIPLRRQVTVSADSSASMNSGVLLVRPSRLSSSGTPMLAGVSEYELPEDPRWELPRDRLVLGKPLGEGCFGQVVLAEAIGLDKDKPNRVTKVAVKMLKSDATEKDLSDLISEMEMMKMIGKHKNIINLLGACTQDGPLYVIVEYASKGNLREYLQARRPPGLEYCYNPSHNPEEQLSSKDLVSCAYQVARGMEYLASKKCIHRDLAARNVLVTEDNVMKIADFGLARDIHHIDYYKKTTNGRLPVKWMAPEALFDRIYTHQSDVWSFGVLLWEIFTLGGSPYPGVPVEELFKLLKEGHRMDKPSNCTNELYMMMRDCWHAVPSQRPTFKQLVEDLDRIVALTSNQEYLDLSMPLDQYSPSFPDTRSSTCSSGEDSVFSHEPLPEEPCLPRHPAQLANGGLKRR
Chain of Ribosomal protein S6 kinase alpha-3 (Homo sapiens) (P51812 whole entry): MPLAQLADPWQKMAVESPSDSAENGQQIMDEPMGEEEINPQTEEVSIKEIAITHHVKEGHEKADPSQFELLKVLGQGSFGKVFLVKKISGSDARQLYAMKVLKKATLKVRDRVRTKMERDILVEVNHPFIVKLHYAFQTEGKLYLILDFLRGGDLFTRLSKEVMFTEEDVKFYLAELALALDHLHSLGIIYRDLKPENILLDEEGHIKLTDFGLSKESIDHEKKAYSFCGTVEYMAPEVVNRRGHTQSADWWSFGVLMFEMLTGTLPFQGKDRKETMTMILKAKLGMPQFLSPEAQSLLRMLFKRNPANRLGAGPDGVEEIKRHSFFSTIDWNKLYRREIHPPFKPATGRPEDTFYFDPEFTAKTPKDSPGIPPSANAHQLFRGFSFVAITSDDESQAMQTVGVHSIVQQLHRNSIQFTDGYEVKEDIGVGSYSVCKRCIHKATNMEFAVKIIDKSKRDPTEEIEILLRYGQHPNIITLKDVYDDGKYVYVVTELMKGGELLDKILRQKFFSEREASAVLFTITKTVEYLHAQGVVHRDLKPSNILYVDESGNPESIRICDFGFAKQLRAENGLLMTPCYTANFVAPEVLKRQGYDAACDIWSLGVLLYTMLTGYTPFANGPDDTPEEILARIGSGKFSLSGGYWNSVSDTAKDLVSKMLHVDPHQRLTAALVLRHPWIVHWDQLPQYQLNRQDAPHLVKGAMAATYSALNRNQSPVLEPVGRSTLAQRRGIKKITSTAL
Chain of Tyrosine-protein kinase ABL1 (Homo sapiens) (P00519 whole entry): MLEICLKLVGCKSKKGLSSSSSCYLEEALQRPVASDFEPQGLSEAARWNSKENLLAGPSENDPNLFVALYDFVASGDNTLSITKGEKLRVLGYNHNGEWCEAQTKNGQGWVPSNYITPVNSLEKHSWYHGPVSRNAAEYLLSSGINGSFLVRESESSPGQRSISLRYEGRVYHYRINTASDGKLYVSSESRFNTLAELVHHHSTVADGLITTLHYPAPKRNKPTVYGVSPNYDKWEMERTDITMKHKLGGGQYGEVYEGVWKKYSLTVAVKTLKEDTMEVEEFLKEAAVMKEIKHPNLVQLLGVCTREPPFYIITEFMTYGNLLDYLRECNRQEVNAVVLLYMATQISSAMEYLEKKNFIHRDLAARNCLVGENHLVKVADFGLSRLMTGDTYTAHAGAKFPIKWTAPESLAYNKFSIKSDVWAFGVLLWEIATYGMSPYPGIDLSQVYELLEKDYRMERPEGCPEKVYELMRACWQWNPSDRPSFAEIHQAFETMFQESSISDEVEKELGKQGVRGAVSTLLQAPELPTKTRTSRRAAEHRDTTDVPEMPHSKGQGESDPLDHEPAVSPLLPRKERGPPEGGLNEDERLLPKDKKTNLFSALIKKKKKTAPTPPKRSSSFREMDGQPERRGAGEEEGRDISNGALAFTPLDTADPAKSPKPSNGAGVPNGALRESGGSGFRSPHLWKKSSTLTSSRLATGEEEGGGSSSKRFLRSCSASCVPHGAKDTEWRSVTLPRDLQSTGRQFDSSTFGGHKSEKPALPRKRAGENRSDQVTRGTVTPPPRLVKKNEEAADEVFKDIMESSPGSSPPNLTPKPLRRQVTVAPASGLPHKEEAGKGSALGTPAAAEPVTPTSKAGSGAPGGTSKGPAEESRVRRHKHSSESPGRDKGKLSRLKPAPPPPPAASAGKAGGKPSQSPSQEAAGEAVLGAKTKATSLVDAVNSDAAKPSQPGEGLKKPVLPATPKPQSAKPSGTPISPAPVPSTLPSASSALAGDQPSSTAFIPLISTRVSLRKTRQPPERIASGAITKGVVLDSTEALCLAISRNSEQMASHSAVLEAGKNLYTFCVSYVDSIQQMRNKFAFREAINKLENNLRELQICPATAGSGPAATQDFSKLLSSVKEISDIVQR

What is called inhibition is the change of the read-out against control, counted positive when it falls. Regarding `Cc1ccc(CN2CCN(c3nccc(C(C#N)c4ccccn4)n3)CC2)cc1` (stereo unspecified), the inhibition in [1] worked out at 0%; in test [2] it was 0%; in test [3] it was 0%; in test [4], 0%; in [5] it was 0%; in test [6], 14%. Moreover, the inhibition in test [7] turned out to be 3%; in test [8] it was 0%; in [9], 4%; in [10], 5%; in [11], 0%; in test [12], 0%. For the same molecule, the inhibition in test [13] was found to be 0%; in test [14] it was 5%; in test [15] it was 3%; in test [16] it was 1%; in test [17] it was 0%; in test [18], 7%.
For the molecule `CC(=O)CCCCC(=O)N1CCN(c2nccc(Oc3cccc(C)c3)n2)CC1`, the inhibition in test [1] came out at 3%; in test [2] it was 0%; in test [3] it was 0%; in test [4] it was 0%; in test [5], 1%; in test [6], 4%. Also, the inhibition in [7] stood at 11%; in [8], 0%; in test [9], 0%; in test [10], 11%; in test [11], 0%; in test [12], 0%. Further, the inhibition came out at 0% in [13]; 1% in test [14]; 4% in [15]; 2% in test [16]; 0% in test [17]; 9% in test [18].
As for `Nc1nc(Nc2ccc3ncsc3c2)cc(N2CCC[C@H]2C(=O)N[C@@H](CO)c2ccccc2)n1`, the inhibition in [1] was determined as 4%; in test [2], 1%; in test [3] it was 0%; in test [4] it was 0%; in [5], 1%; in test [6], 6%. The inhibition in test [7] was 4%; in test [8] it was 0%; in [9], 6%; in test [10], 7%; in test [11], 7%; in test [12], 1%. Further, the inhibition in test [13] was found to be 0%; in test [14], 0%; in [15] it was 7%; in test [16], 2%; in test [17], 1%; in test [18] it was 20%.
Take `COc1ccc(-c2noc(CN3CCN(c4cc(Nc5cccc(O)c5)ncn4)CC3)n2)cc1`: the inhibition in test [1] was found to be 5%; in test [2] it was 0%; in test [3] it was 0%; in test [4] it was 0%; in test [5], 0%; in [6], 6%. Besides, the inhibition amounted to 2% in test [7]; 0% in [8]; 0% in [9]; 0% in [10]; 0% in [11]; 0% in [12]. Besides, the inhibition stood at 1% in [13]; 0% in [14]; 3% in test [15]; 4% in test [16]; 0% in test [17]; 4% in test [18].
As to `COc1cccc(Nc2cc(N3CCC[C@H]3C(=O)NCCc3ccc(O)cc3)nc(N)n2)c1`, the inhibition in test [1] turned out to be 14%; in test [2], 0%; in [3], 0%; in [4], 1%; in test [5] it was 0%; in test [6], 0%. Besides, the inhibition in [7] came to 2%; in [8], 0%; in [9] it was 2%; in test [10], 7%; in test [11], 0%; in test [12], 0%. Besides, the inhibition in test [13] was 0%; in test [14] it was 6%; in test [15], 3%; in test [16], 0%; in test [17] it was 0%; in [18], 9%.
On to `Cc1cccc(N(C)c2cc(Nc3cccc(C(=O)NCc4ccc(N(C)C)cc4)c3)ncn2)c1`, for which the inhibition was determined as 3% in test [1]; 0% in [2]; 0% in [3]; 0% in test [4]; 0% in [5]; 13% in [6]. Also, the inhibition in test [7] came out at 4%; in test [8], 0%; in test [9], 4%; in test [10], 3%; in [11] it was 0%; in test [12], 0%. Further, the inhibition in [13] amounted to 3%; in [14] it was 11%; in test [15] it was 9%; in test [16] it was 0%; in [17], 0%; in [18], 0%.
As to `Cc1cccc(Oc2ccnc(N3CCN(CC(=O)Nc4cccc5c4CCCC5)CC3)n2)c1`, the inhibition in test [1] is 0%; in test [2], 0%; in test [3], 0%; in test [4] it was 1%; in [5], 0%; in test [6], 6%. The inhibition stood at 2% in [7]; 0% in [8]; 1% in test [9]; 0% in test [10]; 0% in test [11]; 5% in test [12]. Also, the inhibition in [13] was found to be 6%; in test [14], 1%; in test [15], 0%; in test [16], 0%; in test [17], 0%; in test [18], 0%.
